The term inhibition denotes the drop in the measured response relative to a control, in per cent. As usually defined, the Papp is a coefficient for how fast a substance crosses the barrier. A word on the IC50: it is the point on the concentration scale where inhibition reaches its midpoint.

Calls of active or inactive are those of the source. The calls are words filed in the database; no cut-off is given here.

Consider 4 molecules from ChEMBL document CHEMBL4138195, “Discovery of novel propargylamine-modified 4-aminoalkyl imidazole substituted pyrimidinylthiourea derivatives as multifunctional agents for the treatment of Alzheimer's disease” (Eur J Med Chem, 2018).

Series [1] in a line: Inhibition of Cu2+-induced amyloid beta (1 to 42 residues) (unknown origin) aggregation assessed as reduction in amyloid beta fibril load at 50 uM after 24 hrs by phosphotungstic acid staining-based transmission electron microscopic method. In outline: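 Aβ1-42 (25 µM) ± CuCl2 (25 µM) ± compound (50 µM) in HEPES/NaCl pH 6.6, incubated 24 h at 37 °C. Aliquots placed on carbon-coated copper grids for 30 min, stained 20 s with 2% phosphotungstic acid, imaged by TEM. Clioquinol as comparator.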

Series [2] can be described thus: Inhibition of Cu2+-mediated amyloid beta (1 to 42) peptide-induced cytotoxicity in E17 Sprague-Dawley rat primary cortical neurons assessed as neuroprotective activity by measuring increase in cell viability at 1 uM after 24 hrs by MTT assay. In outline:
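Rat E17 primary cortical neurons after 9 days in culture. Aβ1-42 samples, prepared as for the dot blot (± Cu2+, ± compound), added to the cultures at 1 µM for 24 h. Viability by MTT, normalized to the vehicle group. EGCG and clioquinol as positive controls.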
For orientation: Tetrazolium dyes change colour on reduction, which living cells bring about.

Series [3] deals with Cortical neurone. Description: Cytotoxicity against E17 Sprague-Dawley rat primary cortical neurons at 10 to 30 uM after 24 hrs by MTT assay. Format: cell-based.
A short description of series [4]: in vitro. The following applies: PAMPA. A general note: PAMPA measures passive passage across an artificial lipid membrane.
Series [5] in a line: in vitro. The settings on record: PAMPA, pH 7.4.
For series [6], the target named is Butyrylcholinesterase (Rattus norvegicus) (UniProt Q9JKC1). The series can be described thus: Inhibition of BuChE in rat serum at 40 uM using butyrylthiocholine iodide as substrate after 20 mins by Ellman's method. In general terms: DTNB colorimetry detects thiols as they appear.
Chain of Butyrylcholinesterase (Rattus norvegicus) (Q9JKC1 as listed by the source): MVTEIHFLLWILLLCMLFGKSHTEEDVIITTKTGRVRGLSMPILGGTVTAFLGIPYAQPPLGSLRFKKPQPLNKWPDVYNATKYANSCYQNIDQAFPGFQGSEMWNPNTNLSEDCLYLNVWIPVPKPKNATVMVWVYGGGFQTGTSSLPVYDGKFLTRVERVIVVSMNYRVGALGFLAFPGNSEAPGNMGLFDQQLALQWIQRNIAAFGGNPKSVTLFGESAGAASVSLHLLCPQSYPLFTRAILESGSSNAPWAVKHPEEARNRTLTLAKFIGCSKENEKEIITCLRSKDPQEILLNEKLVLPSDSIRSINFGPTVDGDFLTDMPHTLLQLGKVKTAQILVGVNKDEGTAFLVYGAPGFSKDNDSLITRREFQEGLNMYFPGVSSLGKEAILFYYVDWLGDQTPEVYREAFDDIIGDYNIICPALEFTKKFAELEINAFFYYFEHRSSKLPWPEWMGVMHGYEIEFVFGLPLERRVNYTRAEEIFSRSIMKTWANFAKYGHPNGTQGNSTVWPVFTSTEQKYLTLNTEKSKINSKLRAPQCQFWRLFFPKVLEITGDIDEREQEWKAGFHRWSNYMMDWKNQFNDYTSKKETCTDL
Series [7] deals with T1, Acetylcholinesterase (Rattus norvegicus, UniProt P37136).
T1 sequence (P37136 whole entry): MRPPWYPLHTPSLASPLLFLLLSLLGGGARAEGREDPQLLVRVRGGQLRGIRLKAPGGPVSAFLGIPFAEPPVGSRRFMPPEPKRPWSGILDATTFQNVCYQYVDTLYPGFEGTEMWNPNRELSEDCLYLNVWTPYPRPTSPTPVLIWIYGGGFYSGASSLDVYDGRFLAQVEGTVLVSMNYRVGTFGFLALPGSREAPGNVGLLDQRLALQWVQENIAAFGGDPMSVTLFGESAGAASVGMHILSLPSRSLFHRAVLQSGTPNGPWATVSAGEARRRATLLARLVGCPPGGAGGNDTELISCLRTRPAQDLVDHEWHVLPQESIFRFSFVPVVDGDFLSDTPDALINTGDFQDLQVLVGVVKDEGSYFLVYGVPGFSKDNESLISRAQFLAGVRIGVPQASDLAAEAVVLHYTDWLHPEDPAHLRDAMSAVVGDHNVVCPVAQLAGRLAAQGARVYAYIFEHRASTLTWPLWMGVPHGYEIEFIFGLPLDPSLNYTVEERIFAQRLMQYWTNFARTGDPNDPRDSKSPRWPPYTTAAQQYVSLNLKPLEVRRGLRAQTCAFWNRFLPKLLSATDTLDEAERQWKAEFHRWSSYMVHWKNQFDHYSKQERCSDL
The series can be described thus: Inhibition of AChE in rat cortex homogenate using acetylthiocholine iodide as substrate after 20 mins by Ellman's method.

Series [8] deals with Butyrylcholinesterase (Rattus norvegicus, UniProt Q9JKC1). The series can be described thus: Inhibition of BuChE in rat serum using butyrylthiocholine iodide as substrate after 20 mins by Ellman's method.
Chain of Butyrylcholinesterase (Q9JKC1 whole entry): as the sequence (Q9JKC1 as listed by the source) above
Series [9] is filed under the species Rattus norvegicus. The series can be described thus: Selectivity index, ratio of IC50 for BuChE in rat serum to IC50 for AChE in rat cortex homogenate. Format: tissue-based.
In series [10] the target is T2, Amine oxidase [flavin-containing] A (Homo sapiens, UniProt P21397).
T2 sequence (P21397 whole entry): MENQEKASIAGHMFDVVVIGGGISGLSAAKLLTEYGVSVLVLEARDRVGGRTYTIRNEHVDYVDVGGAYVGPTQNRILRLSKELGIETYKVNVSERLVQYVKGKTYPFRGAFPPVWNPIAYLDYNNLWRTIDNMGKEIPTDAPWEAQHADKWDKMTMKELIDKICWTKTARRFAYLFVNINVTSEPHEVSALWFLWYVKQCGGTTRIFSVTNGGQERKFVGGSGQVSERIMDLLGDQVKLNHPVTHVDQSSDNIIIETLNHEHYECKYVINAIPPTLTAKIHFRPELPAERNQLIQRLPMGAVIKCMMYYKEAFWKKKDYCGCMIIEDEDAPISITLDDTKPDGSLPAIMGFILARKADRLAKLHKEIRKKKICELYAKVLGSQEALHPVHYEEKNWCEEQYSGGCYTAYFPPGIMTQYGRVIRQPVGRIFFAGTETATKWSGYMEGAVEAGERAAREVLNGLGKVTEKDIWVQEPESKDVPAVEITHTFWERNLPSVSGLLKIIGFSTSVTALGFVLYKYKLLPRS
The series can be described thus: Inhibition of recombinant human MAOA using p-tyramine as substrate preincubated for 15 mins followed by substrate addition measured after 15 mins by Amplex red reagent based fluorescence assay.

In series [11] the target is T3, Amine oxidase [flavin-containing] B (Homo sapiens, UniProt P27338).
T3 sequence (P27338 whole entry): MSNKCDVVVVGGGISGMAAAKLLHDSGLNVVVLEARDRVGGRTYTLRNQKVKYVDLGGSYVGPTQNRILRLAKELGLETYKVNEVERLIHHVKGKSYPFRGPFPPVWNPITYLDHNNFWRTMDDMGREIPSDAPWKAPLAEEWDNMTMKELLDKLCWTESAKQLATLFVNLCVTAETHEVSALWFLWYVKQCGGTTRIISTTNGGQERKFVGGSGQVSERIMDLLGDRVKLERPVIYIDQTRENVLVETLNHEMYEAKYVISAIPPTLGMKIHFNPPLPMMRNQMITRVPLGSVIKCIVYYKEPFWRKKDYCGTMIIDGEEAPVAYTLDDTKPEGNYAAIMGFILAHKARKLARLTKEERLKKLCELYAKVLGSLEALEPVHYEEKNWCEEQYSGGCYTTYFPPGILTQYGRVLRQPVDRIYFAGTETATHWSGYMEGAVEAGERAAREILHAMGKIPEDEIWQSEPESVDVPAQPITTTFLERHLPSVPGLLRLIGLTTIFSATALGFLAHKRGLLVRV

Series [12] is filed under the species Homo sapiens. Description: Selectivity index, ratio of IC50 for recombinant human MAOA to IC50 for recombinant human MAOB. In outline:
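Recombinant human MAO-A (12.5 µg/mL) or MAO-B (75 µg/mL) preincubated 15 min at 37 °C with compound (diluted from 10 mM DMSO stock in 50 mM KH2PO4, pH 7.4). Amplex Red working solution added: 2 mM p-tyramine (MAO-A) or benzylamine (MAO-B), 2 U/mL HRP. After 15 min at 37 °C, fluorescence read (ex 545/em 590), background from enzyme-free wells subtracted.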

Series [13] is described as follows: Antioxidant activity assessed as trolox equivalent of AAPH radical scavenging activity preincubated for 10 mins followed by AAPH addition measured every 2 mins for 180 mins by ORAC-FL assay. In kind it is functional. In outline: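 Compound at 20 µM (diluted from 10 mM DMSO stock in 75 mM phosphate, pH 7.4) with fluorescein (0.117 µM diluted) for 10 min at 37 °C, then AAPH (40 mM solution) added. Fluorescence (ex 485/em 535) read every 2 min for 180 min. […] Triplicate wells, ≥3 runs.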

Turning to `Oc1c(I)cc(Cl)c2cccnc12`, the inhibition entry in [1] is “Active”. The result in series [2] was Active.
`COc1cc2c(cc1OC)C(=O)C(CC1CCN(Cc3ccccc3)CC1)C2` (centres undefined) [DONEPEZIL]: the Activity result in series [3] is recorded as “Non-Toxic”.
`COc1ccc(CCN2CCC(Nc3nc4ccccc4n3Cc3ccc(F)cc3)CC2)cc1` [ASTEMIZOLE] showed a Papp at 12 h, 100 ug/ml in [4] of 8.48 ×10⁻⁶ cm/s. Besides, in [5], the Papp at 18 h, 25 ug/ml stood at 11 ×10⁻⁶ cm/s.
In series [6], `C#CCNCc1cn(-c2cc(NC(=S)NCC)ncn2)cn1` had an inhibition of 15.2%. In addition, the IC50 in series [7] is 354 nM; in series [8], over 40 µM; in [10] it was 4.33 µM; in series [11], 5.24 µM. For the same molecule, the Ratio IC50 was over 113 in [9] and 0.826 in [12]. For the same molecule, the Activity (umolequiv/umol) in series [13] stood at 1.18. In series [4], this molecule returned an apparent permeability (Papp) at 12 h, 100 ug/ml of 2.78 ×10⁻⁶ cm/s.
